Active and inactive are the calls of the source. The rule behind the calls is not given here.
What was measured:
Plasmodium falciparum = assay: Antiplasmodial activity against blood stage of chloroquine-sensitive Plasmodium falciparum NF54 by parasite lactate dehydrogenase assay; assay type: functional, organism-based
Method in brief: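 Asexual P. falciparum was kept in continuous culture (modified Trager–Jensen) and read out by parasite lactate dehydrogenase. DMSO stocks were 20 mg/ml, tested as suspensions and diluted 2-fold in complete medium to 10 concentrations. Chloroquine and artesunate served as references. IC50 came from non-linear dose–response fitting; values are the mean of three observations.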

[1] = Cytotoxicity against human HuH7 cells assessed as effect on cell proliferation at 1 to 10 uM by Alamar Blue assay; assay type: cell-based; settings: huh-7, 10 µM
Method in brief: (§1)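 Huh-7 viability was measured by Alamar Blue in parallel with the 48 h sporozoite infection assay, in RPMI 1640/10% FBS/HEPES medium at 37 °C and 5% CO2. The initial screen tested each compound at […], scoring cell confluence and proliferation.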

Plasmodium berghei [2] = assay: Antiplasmodial activity against liver-stage of Plasmodium berghei expressing firefly luciferase infected in human Huh-7 cells after 48 hrs by bioluminescence assay; assay type: functional, organism-based; settings: Huh-7, Liver
Method in brief: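 Huh-7 hepatoma cells were grown in RPMI 1640 with 10% FBS, NEAA, glutamine and 10 mM HEPES pH 7, at 37 °C and 5% CO2, and seeded at 1.0 × 10^4 per well the day before. Compound medium went on about 1 h before fresh A. stephensi sporozoites of firefly-luciferase P. berghei, followed by centrifugation at 1700 g for 5 min. Luminescence was read 48 h post-infection, and IC50 came from dose–response.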

[3] = Selectivity index, ratio of CC50 for human HuH7 cells to IC50 for liver-stage of Plasmodium berghei expressing firefly luciferase infected in human Huh-7 cells; assay type: functional
[4] = Cytotoxicity against human HuH7 cells assessed as cell viability by Alamar Blue assay; assay type: cell-based, Huh-7; method in brief: as §1
Plasmodium berghei [5] = assay: Antiplasmodial activity against Plasmodium berghei ANKA expressing luciferase infected in C57Bl/6J mouse assessed as reduction of liver parasite load at 50 mg/kg, po administered 8 hrs prior to parasite infection measured after 24 hrs; assay type: functional, organism-based; settings: in the assay text read “measured after 47 hrs” for “measured after 24 hrs”
Method in brief: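 C57Bl/6J mice were inoculated intravenously with 5 × 10^3 luciferase-expressing P. berghei ANKA sporozoites from A. stephensi salivary glands. Drug was given at 50 mg/kg by oral gavage as a sunflower-oil suspension from a DMSO stock, 8 h before, at, and 24 h after infection; controls got vehicle. Livers were homogenized in guanidine thiocyanate denaturing solution 47 h post-infection to quantify parasite load.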

Plasmodium berghei [6] = assay: Ratio of primaquine IC50 to compound IC50 for liver-stage of Plasmodium berghei expressing firefly luciferase infected in human Huh-7 cells; assay type: functional

SMILES	IC50 (Plasmodium falciparum) [nM]	Activity [1]	IC50 (Plasmodium berghei [2]) [nM]	Ratio CC50/IC50 [3]	CC50 [4] [nM]	Activity (Plasmodium berghei [5])	Ratio IC50 (Plasmodium berghei [6])
COc1cc(NC(C)CCCNc2nc(C)c(C(=O)OC(C)C)c(-c3ccccc3[N+](=O)[O-])n2)c2ncccc2c1 (stereo unspecified)	2790	Non-toxic					
COc1cc(NC(C)CCCNc2nc(C)c(C(=O)OC(C)C)c(-c3cccc([N+](=O)[O-])c3)n2)c2ncccc2c1 (stereo unspecified)	2670	Non-toxic	1500	>66.6	> 100000	inactive	
COc1cc(NC(C)CCCNc2nc(C)c(C(=O)OC(C)C)c(-c3ccccc3)n2)c2ncccc2c1 (stereo unspecified)	4800	Non-toxic					
COc1cc(NC(C)CCCN)c2ncccc2c1 (stereo unspecified) [PRIMAQUINE]	892		8430				
C[C@H]1[C@H](OC(=O)CCC(=O)O)O[C@@H]2O[C@@]3(C)CC[C@H]4[C@H](C)CC[C@@H]1[C@@]24OO3 [ARTESUNATE]	4.4						
CCOC(=O)c1c(C)nc(NCCCC(C)Nc2cc(OC)cc3cccnc23)nc1-c1ccc(OC)cc1 (stereo unspecified)	3280	Non-toxic	1570	>63.6	> 100000		
CCOC(=O)c1c(C)nc(NCCCC(C)Nc2cc(OC)cc3cccnc23)nc1-c1ccc(F)cc1 (stereo unspecified)	3430	Non-toxic					
COC(=O)c1c(C)nc(NCCCC(C)Nc2cc(OC)cc3cccnc23)nc1C (stereo unspecified)	2000	Non-toxic					
CCOC(=O)c1c(C)nc(NCCCC(C)Nc2cc(OC)cc3cccnc23)nc1-c1ccccc1 (stereo unspecified)	4320	Non-toxic	1260	>79.3	> 100000		6.7
O=C1C(O)=C([C@H]2CC[C@H](c3ccc(Cl)cc3)CC2)C(=O)c2ccccc21 [ATOVAQUONE]			1.8				
COc1cc(NC(C)CCCNc2nc(C)c(C(=O)OC(C)C)c(-c3ccc([N+](=O)[O-])cc3)n2)c2ncccc2c1 (stereo unspecified)	1930	Non-toxic					
CCOC(=O)c1c(C)nc(NCCCC(C)Nc2cc(OC)cc3cccnc23)nc1C (stereo unspecified)	3780	Non-toxic	1860	32.6	61000		

Source: ChEMBL document CHEMBL3612004, “Primaquine-pyrimidine hybrids: synthesis and dual-stage antiplasmodial activity” (Eur J Med Chem, 2015)
